# High-throughput results from PubChem BioAssay.
# In the library only some 2.9% were active in any assay of this set; here they are far more common.
# Mot1-301 SUMO: SUMOylation pathway inhibition by Mot1-301 growth rescue; S. cerevisiae Mot1-301 growth rescue, ATP luminescence, 38.5C; percent above DMSO median, 100 means doubled; 1% of 320,000 active; growth rescue, % at 18.8 µM;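 active = every valid replicate shows activation above 250% relative to neutral control wells; inactive = the rest, any valid replicate at or below 250%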;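 also: OY570 slx delta 5 strain wells were the positive control but not used for scaling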
# NALP1 inh: NALP1 inhibition; S. cerevisiae NALP1/ASC/caspase-1 growth, X-gal OD620, 72 h; inhibition, % at 10 µM; 0.61% of 280,000 active; AID 2071; in the data active = inhibition mostly above about 24%, no sharp cut-off; inactive = mostly below about 32%
# IMP-1 inhibitor: blocks Pseudomonas aeruginosa IMP-1 metallo-beta-lactamase. purified IMP-1, nitrocefin hydrolysis, epi-absorbance fluorescence. 0.45% of 290,000 active. inhibition, % at 5.6 µM;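 active = inhibition above the mean plus 3 SD of all compounds in the same screening run, cut at about 4.5% in these data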;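 also: 0% = IMP-1 with DMSO and 100% = DMSO wells lacking enzyme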
#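 System: purified IMP-1 / Input: IMP-1 dispensed at 0.2 nM / Medium: 50 mM HEPES pH 7.1, 50 µM ZnSO4, 0.05% Brij 35 / Timing: 15 min enzyme–compound preincubation, then 25 min nitrocefin reaction, 25 °C / Technique: plate fluorescence quenching by hydrolysis product, ex 480/em 530 nm / Repeats: singlicate testing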
# DNA FID counter: displaces DNA intercalator in HCV helicase counter-screen | DNA fluorescent intercalator displacement, fluorescence | inhibition, % at 7.9 µM | 0.17% of 290,000 active; in the data active = inhibition above about 37%;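 also: 0% = vehicle and 100% = reference compound; higher means more ethidium bromide displaced from hairpin DNA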
# VIM-2 inh: inhibitors of Pseudomonas aeruginosa VIM-2 metallo-beta-lactamase | purified VIM-2, nitrocefin hydrolysis, epi-absorbance fluorescence | inhibition, % at 5.6 µM | 0.89% of 290,000 active | AID 1527;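 active = inhibition above the mean of all tested compounds plus 3 SD, cutoff set per screening run, cut at about 7.5% in these data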;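 also: red hydrolysis product quenches plate fluorescence so inhibitors raise well fluorescence; 0% = enzyme with DMSO and 100% = DMSO without enzyme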
# UBC9 SUMO inh: blocks human SUMOylation mediated by UBC9; P63279; HTRF SUMOylation assay, SAE1/SAE2 + UBC9, in vitro; inhibition, % at 35 µM; 0.36% of 290,000 active; in the data active = inhibition above about 50%, passing the limit was not always enough
# Target sequence (P63279 whole entry, looked up): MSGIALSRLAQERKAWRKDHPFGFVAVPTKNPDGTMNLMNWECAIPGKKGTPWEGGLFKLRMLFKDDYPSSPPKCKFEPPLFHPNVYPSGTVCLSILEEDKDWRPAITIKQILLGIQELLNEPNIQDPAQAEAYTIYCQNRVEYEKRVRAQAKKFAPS
# Mot1 SUMO dose: SUMO pathway inhibitors in yeast Mot1-301 growth. AID 493004. S. cerevisiae Mot1-301 galactose growth, ATP luminescence, 24 h; -100 = growth of slx-deleted rescue strain. 2,300 tested, under 10 active. shares compounds with Mot1-301 SUMO. growth activity, percent, % at 42 µM;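 active = Signal drops as the depositor expects, and the fitted half-maximal dose is no more than ten times the top valid tested dose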;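 also: more negative values mean stronger growth rescue toward the control strain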
# * = called active by the depositor; / = not tested or not shown; + = active, no number; ! = a repeat was not active.
SMILES,Mot1-301 SUMO,NALP1 inh,IMP-1 inhibitor,DNA FID counter,VIM-2 inh,UBC9 SUMO inh,Mot1 SUMO dose
O=C(CC1(CC2=NS(=O)(=O)c3ccccc3N2)CCCC1)NCCc1ccccc1,614*,28,-4,-41,-4,0,0
CCOc1ccc(Br)cc1CNCCN1CCOCC1,399*,30,-3,7,-2,14,0
COc1cccc(C2C(C(C)=O)=C(O)C(=O)N2CCc2c[nH]c3ccccc23)c1 (centres undefined),604*,9,-1,-40,-1,-8,0
Cc1nn(CC(N)=O)c(=O)c2ccccc12,482*,12,-4,-1,-2,16,0
CC(=O)Nc1cccc(C(=O)OCC(=O)NCc2ccc(F)cc2)c1,453*,3,-1,-2,0,5,0
COC(C[C@@H]1O[C@@H]1[C@@H](O)COCc1ccccc1)OC,/,/,/,/,/,21,/
CCCC1Cc2c(sc3ncnc(N)c23)CO1 (centres undefined),420*,7,-4,-4,-2,21,-1
COc1cccc(C(=O)N2CCN(S(=O)(=O)Cc3ccccc3)CC2)c1OC,530*,3,-4,-14,-3,10,0
COC(=O)C(NC(C)=O)(Nc1nc2ccc(S(C)(=O)=O)cc2s1)C(F)(F)F (centres undefined),+,-14,-2,-1,0,-11,1
CCN(CC)CCOc1ccccc1C(C)=O,-3,6,-2,6,-2,14,/
COc1ccc(OC/C(O)=C(\C#N)c2nc3ccccc3[nH]2)cc1,23,42,-4,-3,-5,6,/
COc1cc(C(=O)Nc2ccc3c(c2)OCCO3)ccc1-n1cnnn1,+,-16,-2,-6,-1,14,0
CSc1cc(C)c(OCC(=O)Nc2c(C)nn(C)c2C)c(C)c1,385*,14,-1,-35,0,-4,0
O=C(N=C1SC2CS(=O)(=O)CC2N1c1ccc(F)c(Cl)c1)C1CC1 (centres undefined),518*,11,-1,2,-2,/,0
COc1ccccc1N1C(=O)c2ccccc2NC1c1cc(OC)c(OC)c(OC)c1 (centres undefined),-5,8,-3,-16,-2,9,/
O=C(Nc1ccc(Br)cc1F)c1sccc1-n1cccc1,-9,20,-1,-3,0,-10,/
Cn1cc(-c2ccccc2C(N)=O)c(=O)c2cc(Cl)ccc21,63,0,-5,11,-4,11,/
O=C(Nc1cccc(C(=O)Nc2ccc(F)cc2F)c1)c1ccccc1,+,9,-1,-9,-3,-3,-1
O=C(CCOc1ccccc1)Nc1ccnn1C1CCN(Cc2ccc(CO)o2)CC1,9,25,1,8,1,6,/
COc1ccc(CNCC(=O)Nc2cc(C)nn2-c2nc(C)cc(C)n2)cc1OC,63,-3,-4,-8,0,-5,/
CC(N=C(NC#N)Nc1ccncc1)C(C)(C)C (centres undefined),798*!,12,-2,1,-1,14,0
CCCCOc1ccc(C(O)C(CN2CCOCC2)c2ccccc2)cc1 (centres undefined),787*,6,-4,-7,-1,6,0
Cc1csc(CNc2ncnc3ccc(-c4ccccc4Cl)cc23)c1,+,/,/,/,/,/,-1
O=C(COC(=O)Cc1n[nH]c(=O)c2ccccc12)NNC(=O)c1ccc(Br)cc1,-4,/,/,/,/,/,/
CC(C)C[C@@H](CO)N1CCN(Cc2cccnc2)CCC1=O,621*,0,-4,-13,-2,0,0
SMILES,Mot1-301 SUMO,NALP1 inh,IMP-1 inhibitor,DNA FID counter,VIM-2 inh,UBC9 SUMO inh,Mot1 SUMO dose
COc1cc(NC(=O)c2cc(Cl)ccc2Cl)ccc1-c1cc2ccccc2oc1=O,406*,14,-2,3,-2,7,0
CCOc1cc(/C=N/NC(=O)C(C)Sc2ccccc2)ccc1O (centres undefined),/,-7,-4,6,-6,13,/
Cc1ccc2oc(=O)c3cc(C(=O)N4CCN(C(=O)c5ccco5)CC4)sc3c2c1,22,11,0,-3,-2,14,/
COc1ccccc1CNC(=O)C1CCC(=O)N1C(C)C (centres undefined),595*,-1,1,3,1,2,0
Cc1c(C(=O)N2CCN(S(C)(=O)=O)CC2)oc2ccccc12,-26,5,-4,-5,-2,-10,/
O=C(Nc1cccnc1Cl)c1noc2c1CCc1ccccc1-2,-18,-1,-3,-3,-2,-7,/
CCc1cc2c(=O)c(-c3nc4ccccc4[nH]3)coc2c(CN2CCCCC2)c1O,477*,17,-3,-2,-3,29,-1
CCc1ccc(O)c(N=Cc2cccc(C)c2O)c1,-1,29,-3,-4,-2,14,/
CCOC(=O)c1nnn2c1nc(SCC(C)=O)c1ccccc12,2,21,-2,-1,7,12,/
O=C(Nc1ccc(OC(F)(F)F)cc1)C1CCCN(C(=O)c2ccc(Cl)cc2)C1 (centres undefined),11,/,/,/,/,/,/
CCOC(=O)C(NC(=O)c1ccccc1)(N1CCOCC1)C(F)(F)F (centres undefined),+,16,-2,3,-2,27,0
COCCNc1nc2c(c(=O)n(Cc3ccccc3F)c(=O)n2C)n1C,-12,16,-1,-4,-2,6,/
CC1=C(C(N)=O)C(c2ccc(Cl)c(Cl)c2)n2ncnc2N1 (centres undefined),50,9,-2,-1,-3,-8,/
CCN(CC)S(=O)(=O)c1ccc(C(=O)NCCc2cc3c(OC)ccc(OC)c3[nH]c2=O)cc1,438*,-7,-2,-10,-4,5,0
Cc1ccc(OCCn2c(=O)cnc3ccccc32)cc1,-2,-44,-5,-21,-2,17,/
COc1ccc(CC(=O)N(C)CC(=O)Nc2cccc(F)c2)cc1S(=O)(=O)N1CCOCC1,0,14,-3,-4,-1,9,/
CCOC(=O)c1cnc2ccc(Cl)cc2c1N1CCN(C)CC1,616*,-10,-1,-1,-2,8,0
Cc1cccn2c(=O)c3cc(C(=O)NCc4ccc(F)cc4)c(=N)n(CC4CCCO4)c3nc12 (centres undefined),162,4,-2,-1,3,8,/
Cc1nc2ccccc2n1/N=C/c1ccc([N+](=O)[O-])s1,-1,38,-1,4,-2,11,/
CC1(C)CC(=O)C(C(O)c2cccc([N+](=O)[O-])c2)C(C)(C)N1 (centres undefined),8,3,-3,3,-3,7,/
